Assay results from ChEMBL document CHEMBL1799968, “Dimethyl-diphenyl-propanamide derivatives as nonsteroidal dissociated glucocorticoid receptor agonists” (J Med Chem, 2010).

Tests used:
Androgen receptor = target: T1, Androgen receptor (Homo sapiens, UniProt P10275); test: Binding affinity to androgen receptor by fluorescence polarization assay
T1 sequence (P10275 whole entry): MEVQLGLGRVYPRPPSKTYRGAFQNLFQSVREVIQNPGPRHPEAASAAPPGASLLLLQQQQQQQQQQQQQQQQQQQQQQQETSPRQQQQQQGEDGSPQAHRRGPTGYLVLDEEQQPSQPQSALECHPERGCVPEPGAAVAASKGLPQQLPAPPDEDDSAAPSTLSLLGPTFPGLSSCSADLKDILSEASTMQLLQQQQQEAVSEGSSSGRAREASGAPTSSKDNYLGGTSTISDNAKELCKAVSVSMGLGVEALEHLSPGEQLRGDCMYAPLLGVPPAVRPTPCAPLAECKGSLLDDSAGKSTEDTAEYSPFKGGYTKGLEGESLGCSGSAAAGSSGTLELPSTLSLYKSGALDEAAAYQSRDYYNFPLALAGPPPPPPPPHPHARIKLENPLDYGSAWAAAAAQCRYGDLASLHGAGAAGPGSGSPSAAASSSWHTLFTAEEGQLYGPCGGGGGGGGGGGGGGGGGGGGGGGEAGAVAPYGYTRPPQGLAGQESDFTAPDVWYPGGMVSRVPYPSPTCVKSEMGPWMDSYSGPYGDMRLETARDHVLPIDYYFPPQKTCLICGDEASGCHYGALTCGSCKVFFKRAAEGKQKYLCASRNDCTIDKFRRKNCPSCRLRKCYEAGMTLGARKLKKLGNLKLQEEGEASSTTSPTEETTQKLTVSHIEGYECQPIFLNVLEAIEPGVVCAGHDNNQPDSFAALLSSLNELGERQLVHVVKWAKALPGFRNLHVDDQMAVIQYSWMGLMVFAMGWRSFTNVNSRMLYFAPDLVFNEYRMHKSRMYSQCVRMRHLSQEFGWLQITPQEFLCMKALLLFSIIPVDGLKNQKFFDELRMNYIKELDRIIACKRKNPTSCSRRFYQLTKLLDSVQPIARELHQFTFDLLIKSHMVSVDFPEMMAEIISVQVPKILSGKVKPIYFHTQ
Summary of the method: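 Fluorescence polarization competition of test compound against a fluorescently labelled ligand for binding to full-length receptor or its ligand-binding domain.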

[1] = Selectivity ratio of Ki of GRapha to Ki of androgen receptor
Glucocorticoid receptor [2] = target: T2, Glucocorticoid receptor (Homo sapiens, UniProt P04150); test: Transactivation activity of glucocorticoid receptor ligand binding domain expressed in human NP-1 Hela cells co-expressing GAL4 DNA binding domain by luciferase reporter gene assay; type: cell-based
T2 sequence (P04150 whole entry): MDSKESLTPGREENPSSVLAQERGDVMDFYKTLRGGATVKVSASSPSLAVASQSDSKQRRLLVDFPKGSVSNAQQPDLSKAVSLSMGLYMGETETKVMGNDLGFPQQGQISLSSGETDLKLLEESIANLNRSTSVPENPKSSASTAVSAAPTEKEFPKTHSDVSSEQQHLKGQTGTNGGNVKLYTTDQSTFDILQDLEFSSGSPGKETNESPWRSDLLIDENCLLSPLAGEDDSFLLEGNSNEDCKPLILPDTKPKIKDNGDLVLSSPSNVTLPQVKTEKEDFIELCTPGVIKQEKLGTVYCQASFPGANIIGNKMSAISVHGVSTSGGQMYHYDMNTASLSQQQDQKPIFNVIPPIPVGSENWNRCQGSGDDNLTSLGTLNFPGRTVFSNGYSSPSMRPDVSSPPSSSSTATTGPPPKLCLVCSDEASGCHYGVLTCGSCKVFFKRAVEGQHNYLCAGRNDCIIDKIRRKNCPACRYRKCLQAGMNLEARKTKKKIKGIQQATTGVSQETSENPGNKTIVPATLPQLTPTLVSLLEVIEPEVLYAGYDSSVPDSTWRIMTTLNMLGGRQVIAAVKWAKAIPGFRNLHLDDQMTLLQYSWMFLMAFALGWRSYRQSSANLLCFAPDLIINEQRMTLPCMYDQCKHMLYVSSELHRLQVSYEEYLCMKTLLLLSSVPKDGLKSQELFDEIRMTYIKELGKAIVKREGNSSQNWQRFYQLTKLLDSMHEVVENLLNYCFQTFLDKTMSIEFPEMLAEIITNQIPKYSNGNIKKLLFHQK

[3] = Selectivity ratio of Ki of GRapha to Ki of progesterone receptor
Glucocorticoid receptor [4] = target: T2, Glucocorticoid receptor; test: Transactivation activity at glucocorticoid receptor in human 13D3/Huh7 cells assessed as induction of tyrosine aminotransferase activity after 24 hrs; type: cell-based, Huh-7
[5] = target: T3, Glucocorticoid receptor (Homo sapiens) (UniProt P04150); test: Transrepression activity of glucocorticoid receptor in human A549 cells expressing AP-1 assessed as inhibition of PMA-induced AP-1 activity by luciferase reporter gene assay relative to Dexamethasone; type: cell-based
T3 sequence (whole entry): T2 sequence (P04150 whole entry)
Summary of the method: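 Human A549 lung epithelial cells stably transfected with a 5×AP-1 response element luciferase reporter. AP-1 was induced with PMA (15 ng/mL), and inhibition was read as decreased luciferase.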

[6] = target: T3, Glucocorticoid receptor (Homo sapiens); test: Transactivation activity at glucocorticoid receptor in human 13D3/Huh7 cells assessed as induction of tyrosine aminotransferase activity after 24 hrs relative to Dexamethasone; type: cell-based; conditions: Huh-7
Summary of the method: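 Human 13D3/Huh7 hepatoma cells, 20 K/well, were incubated overnight at 37 °C/5% CO2. They were then treated overnight with compounds in assay medium containing 20 μM forskolin. The reaction was stopped with KOH and A340 read. Results are % activation, with EC50 derived.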

Glucocorticoid receptor [7] = target: T2, Glucocorticoid receptor; test: Transrepression activity of glucocorticoid receptor in human A549 cells expressing AP-1 assessed as inhibition of PMA-induced AP-1 activity by luciferase reporter gene assay; type: cell-based

SMILES | Ki (Androgen receptor) | Ratio Ki [1] | EC50 (Glucocorticoid receptor [2]) | Ratio Ki [3] | EC50 (Glucocorticoid receptor [4]) | Efficacy [5] | Efficacy [6] | EC50 (Glucocorticoid receptor [7])
CC(C)(C(=O)Nc1nccs1)[C@@H](c1ccccc1)c1ccc(O)cc1 | 1060 nM | > 870 | 372 nM | 227 | 251 nM | 63% | 21% | 40.9 nM
CC(C)(C(=O)Nc1nccs1)[C@H]1c2ccccc2Oc2cc(O)ccc21 | 2340 nM | > 870 | 60.1 nM | 73 | 27.1 nM | 81% | 39% | 17.5 nM
CC(C)(C(=O)Nc1nccs1)[C@@H](c1ccccc1)c1ccc(O)c(Br)c1 | 370 nM | > 870 | 115 nM | 66 | 142 nM | 83% | 29% | 40.1 nM

Continued by falling Ki (Androgen receptor), values first:

Ki (Androgen receptor) | Ratio Ki [1] | EC50 (Glucocorticoid receptor [2]) | Ratio Ki [3] | EC50 (Glucocorticoid receptor [4]) | Efficacy [5] | Efficacy [6] | EC50 (Glucocorticoid receptor [7]) | SMILES
1030 nM | > 870 | 119 nM | 66 | 36.1 nM | 79% | 48% | 15.9 nM | CC(C)(C(=O)Nc1nccs1)[C@@H](c1ccccc1)c1ccc(O)c(F)c1
696 nM | > 870 | 85.7 nM | 66 | 91.3 nM | 82% | 45% | 7.8 nM | CC(C)(C(=O)Nc1nncs1)[C@H]1c2ccccc2Oc2cc(O)ccc21
